Values after ≈ are worked out from the molar mass of the structure shown.
Columns and labels:
1A9 [1] = experiment: Cytotoxicity against human 1A9 cells after 6 days by SRB assay in presence of Ca2+; assay type: functional; details: 1A9, 144 h, read-out: ED50 (the source's name)
Procedure, shortened: (§1)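 1A9 ovarian cells or the β-tubulin-mutant PTX10 subline were grown in RPMI-1640 with 10% FBS and 25 mM HEPES. CaCl2 was included in the bioassay as the Ca2+ source. Cells were seeded at 1500-7500 per well with DMSO-diluted compound and cultured for 6 days before SRB staining. The read-out was ED50.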

1A9 [2] = experiment: Cytotoxicity against human 1A9 cells after 3 days by SRB assay in presence of Ca2+; assay type: functional; details: 1A9, 72 h, read-out: ED50 (the source's name)
Procedure, shortened: (§2)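 This is the 3-day SRB growth assay in RPMI-1640 with 10% FBS and 25 mM HEPES, with CaCl2 added to the bioassay as the Ca2+ source. Trypsinized cells were seeded at 1500-7500 per well with DMSO-diluted compound, then fixed with cold TCA, stained with 0.4% SRB and read at 562 nm. ED50 is the concentration causing 50% growth reduction.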

MCF7 [3] = experiment: Cytotoxicity against human MCF7 cells after 3 days by SRB assay in presence of Ca2+; assay type: functional; details: MCF7, 72 h, read-out: ED50 (the source's name); procedure, shortened: as §2
1A9 [4] = experiment: Cytotoxicity against human 1A9 cells after 6 days by SRB assay; assay type: functional; details: 1A9, 144 h, read-out: ED50 (the source's name)
Procedure, shortened: (§3)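 Parent 1A9 ovarian cells or the PTX10 subline (mutated β-tubulin) were grown in RPMI-1640 with 25 mM HEPES, 0.25% NaHCO3, 10% FBS and kanamycin. Freshly trypsinized cells were seeded at 1500-7500 per well with DMSO-diluted compound, cultured for 6 days, and evaluated by SRB staining. Activity was expressed as ED50.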

[5] = Cytotoxicity against human U87MG cells after 3 days by SRB assay in presence of Ca2+; assay type: functional, U-87MG ATCC; details: U-87 MG, 72 h, read-out: ED50 (the source's name)
[6] = Cytotoxicity against human U87MG cells after 3 days by SRB assay; assay type: functional, U-87MG ATCC; details: U-87 MG, 72 h, read-out: ED50 (the source's name)
HCT-8 [7] = experiment: Cytotoxicity against human HCT8 cells after 3 days by SRB assay; assay type: functional; details: HCT-8, 72 h, read-out: ED50 (the source's name)
Procedure, shortened: (§4)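 Cells were grown in RPMI-1640 with 25 mM HEPES, 0.25% NaHCO3, 10% FBS and kanamycin. Freshly trypsinized cells were seeded at 1500-7500 per well with compound from a DMSO-diluted stock and cultured for 3 days. Attached cells were fixed with cold 50% TCA, stained with 0.4% SRB, and the solubilized dye was read at 562 nm. ED50 is the concentration giving 50% growth reduction over 3 days.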

PC-3 [8] = experiment: Cytotoxicity against human PC3 cells after 3 days by SRB assay in presence of Ca2+; assay type: functional; details: PC-3, 72 h, read-out: ED50 (the source's name); procedure, shortened: as §2
KB [9] = experiment: Cytotoxicity against human vincristine-resistant KB cells after 3 days by SRB assay in presence of Ca2+; assay type: functional; details: 72 h, read-out: ED50 (the source's name); procedure, shortened: as §2
KB [10] = experiment: Cytotoxicity against human KB cells after 3 days by SRB assay in presence of Ca2+; assay type: functional; details: 72 h, read-out: ED50 (the source's name); procedure, shortened: as §2
1A9/ptx-10 [11] = experiment: Cytotoxicity against human 1A9/PTX10 cells after 3 days by SRB assay in presence of Ca2+; assay type: functional; details: 1A9/ptx-10, 72 h, read-out: ED50 (the source's name); procedure, shortened: as §2
1A9/ptx-10 [12] = experiment: Cytotoxicity against human 1A9/PTX10 cells after 3 days by SRB assay; assay type: functional; details: 1A9/ptx-10, 72 h, read-out: ED50 (the source's name); procedure, shortened: as §4
A549 [13] = experiment: Cytotoxicity against human A549 cells after 3 days by SRB assay; assay type: functional; details: A549, 72 h, read-out: ED50 (the source's name); procedure, shortened: as §4
1A9/ptx-10 [14] = experiment: Cytotoxicity against human 1A9/PTX10 cells after 6 days by SRB assay; assay type: functional; details: 1A9/ptx-10, 144 h, read-out: ED50 (the source's name); procedure, shortened: as §3
KB [15] = experiment: Cytotoxicity against human vincristine-resistant KB cells after 3 days by SRB assay; assay type: functional; details: 72 h, read-out: ED50 (the source's name); procedure, shortened: as §4
MCF7 [16] = experiment: Cytotoxicity against human MCF7 cells after 3 days by SRB assay; assay type: functional; details: MCF7, 72 h, read-out: ED50 (the source's name); procedure, shortened: as §4
1A9/ptx-10 [17] = experiment: Cytotoxicity against human 1A9/PTX10 cells after 6 days by SRB assay in presence of Ca2+; assay type: functional; details: 1A9/ptx-10, 144 h, read-out: ED50 (the source's name); procedure, shortened: as §1
PC-3 [18] = experiment: Cytotoxicity against human PC3 cells after 3 days by SRB assay; assay type: functional; details: PC-3, 72 h, read-out: ED50 (the source's name); procedure, shortened: as §4
KB [19] = experiment: Cytotoxicity against human KB cells after 3 days by SRB assay; assay type: functional; details: 72 h, read-out: ED50 (the source's name); procedure, shortened: as §4
A549 [20] = experiment: Cytotoxicity against human A549 cells after 3 days by SRB assay in presence of Ca2+; assay type: functional; details: A549, 72 h, read-out: ED50 (the source's name); procedure, shortened: as §2
HCT-8 [21] = experiment: Cytotoxicity against human HCT8 cells after 3 days by SRB assay in presence of Ca2+; assay type: functional; details: HCT-8, 72 h, read-out: ED50 (the source's name); procedure, shortened: as §2
1A9 [22] = experiment: Cytotoxicity against human 1A9 cells after 3 days by SRB assay; assay type: functional; details: 1A9, 72 h, read-out: ED50 (the source's name); procedure, shortened: as §4
SK-MEL-2 [23] = experiment: Cytotoxicity against human SK-MEL-2 cells after 3 days by SRB assay; assay type: functional; details: SK-MEL-2, 72 h, read-out: ED50 (the source's name); procedure, shortened: as §4
SK-MEL-2 [24] = experiment: Cytotoxicity against human SK-MEL-2 cells after 3 days by SRB assay in presence of Ca2+; assay type: functional; details: SK-MEL-2, 72 h, read-out: ED50 (the source's name); procedure, shortened: as §2
[25] = Cytotoxicity against human CAKI cells after 3 days by SRB assay; assay type: functional; details: 72 h, read-out: ED50 (the source's name); procedure, shortened: as §4
[26] = Cytotoxicity against human CAKI cells after 3 days by SRB assay in presence of Ca2+; assay type: functional; details: 72 h, read-out: ED50 (the source's name); procedure, shortened: as §2

SMILES	EC50 (1A9 [1])	EC50 (1A9 [2])	EC50 (MCF7 [3])	EC50 (1A9 [4])	EC50 [5]	EC50 [6]	EC50 (HCT-8 [7])	EC50 (PC-3 [8])	EC50 (KB [9])	EC50 (KB [10])	EC50 (1A9/ptx-10 [11])	EC50 (1A9/ptx-10 [12])	EC50 (A549 [13])	EC50 (1A9/ptx-10 [14])	EC50 (KB [15])	EC50 (MCF7 [16])	EC50 (1A9/ptx-10 [17])	EC50 (PC-3 [18])	EC50 (KB [19])	EC50 (A549 [20])	other results
CCCCCCC[C@@H](O)[C@H]1CC[C@@H]([C@@H](O)CCCCCCCCCC[C@@H](O)CC(=O)CC[C@@H](O)CC2=C[C@H](C)OC2=O)O1	0.13 µg/mL	2 µg/mL	6.4 µg/mL	0.54 µg/mL (≈ 0.884 µM)	14.3 µg/mL	15 µg/mL (≈ 24.6 µM)	12.9 µg/mL (≈ 21.1 µM)	12.1 µg/mL	13.8 µg/mL	8.2 µg/mL	5.3 µg/mL	5.9 µg/mL (≈ 9.66 µM)	6 µg/mL (≈ 9.82 µM)	1.8 µg/mL (≈ 2.95 µM)	13.4 µg/mL (≈ 21.9 µM)	6.7 µg/mL (≈ 11 µM)	0.11 µg/mL	11.9 µg/mL (≈ 19.5 µM)	7.7 µg/mL (≈ 12.6 µM)	5.5 µg/mL	EC50 (HCT-8 [21]): 11.7 µg/mL; EC50 (1A9 [22]): 3.6 µg/mL (≈ 5.89 µM)
CCCCCCC[C@H](O)[C@@H]1CC[C@@H]([C@@H](O)CCCCCCCCCC[C@H](O)CC(=O)CC[C@@H](O)CC2=C[C@H](C)OC2=O)O1 [MONTACIN]	4.5 µg/mL	6.7 µg/mL	5.5 µg/mL	6.7 µg/mL (≈ 11 µM)	14.2 µg/mL	> 20 µg/mL	16.5 µg/mL (≈ 27 µM)	14.2 µg/mL	13.9 µg/mL	9.1 µg/mL	7.5 µg/mL	> 10 µg/mL	12.9 µg/mL (≈ 21.1 µM)	7.9 µg/mL (≈ 12.9 µM)	> 20 µg/mL	10 µg/mL (≈ 16.4 µM)	2.8 µg/mL	> 20 µg/mL	16.6 µg/mL (≈ 27.2 µM)	7.4 µg/mL	EC50 (SK-MEL-2 [23]): 11.2 µg/mL (≈ 18.3 µM); EC50 (SK-MEL-2 [24]): 13.3 µg/mL; EC50 [25]: > 20 µg/mL; EC50 [26]: 14.2 µg/mL; EC50 (HCT-8 [21]): 12.3 µg/mL; EC50 (1A9 [22]): > 10 µg/mL

Reference: ChEMBL document CHEMBL1148939, “Montacin and cis-montacin, two new cytotoxic monotetrahydrofuran annonaceous acetogenins from Annona montana” (2004)
